The list is not random: actives were taken first. Their share in the collection is about 2.9%.
NALP1 inh – NALP1 inhibition; S. cerevisiae NALP1/ASC/caspase-1 growth, X-gal OD620, 72 h; inhibition, % at 10 µM; actives 0.61% (n = 280,000); in the data active means inhibition mostly above about 24%, no sharp cut-off; inactive means mostly below about 32%
NLRP3 yeast inh – NALP3 inhibition in yeast; AID 2825; actives 0.39% (n = 330,000); inhibition, % at 10 µM; Yeast reconstituted NLRP3/ASC/caspase-1, beta-gal luminescence, 24 h;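 active means inhibition of 50% or more; inactive means inhibition below 50%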;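 further: plate controls were induced DMSO wells for no effect and uninduced yeast grown without galactose for full effect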
Mot1-301 SUMO – inhibitors of SUMOylation pathway: yeast Mot1-301 growth rescue; S. cerevisiae Mot1-301 growth rescue, ATP luminescence, 38.5C; percent above DMSO median, 100 means doubled; growth rescue, % at 18.8 µM; actives 1% (n = 320,000);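 active means every valid replicate shows activation above 250% relative to neutral control wells; inactive means the rest, any valid replicate at or below 250%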;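 further: OY570 slx delta 5 strain wells were the positive control but not used for scaling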
VIM-2 inh – blocks Pseudomonas aeruginosa VIM-2 metallo-beta-lactamase | purified VIM-2, nitrocefin hydrolysis, epi-absorbance fluorescence | inhibition, % at 5.6 µM | actives 0.89% (n = 290,000) | AID 1527;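 active means inhibition above the mean of all tested compounds plus 3 SD, cutoff set per screening run, cut at about 7.5% in these data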;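 further: red hydrolysis product quenches plate fluorescence so inhibitors raise well fluorescence; 0% = enzyme with DMSO and 100% = DMSO without enzyme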
IMP-1 inh-1 – blocks Pseudomonas aeruginosa IMP-1 metallo-beta-lactamase | actives 0.45% (n = 290,000) | purified IMP-1, nitrocefin hydrolysis, epi-absorbance fluorescence | inhibition, % at 5.6 µM;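 active means inhibition above the mean plus 3 SD of all compounds in the same screening run, cut at about 4.5% in these data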;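 further: 0% = IMP-1 with DMSO and 100% = DMSO wells lacking enzyme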
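Material – recombinant IMP-1 enzyme, purified · Amount – IMP-1 0.2 nM before substrate addition · Medium – HEPES buffer pH 7.1 with ZnSO4 and Brij 35 · Timing – 25 °C, 15 min preincubation, 25 min reaction · Measured by – plate fluorescence quenching by hydrolysis product, ex 480/em 530 nm · Read-out – percent enzyme inhibition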
PolyA inhibitor – yeast polyadenylation inhibition; actives 0.02% (n = 300,000); activity score, % at 12 µM; S. cerevisiae SKY197-pL101 polyadenylation reporter, beta-gal luminescence; efflux-impaired pdr1/pdr3 knockout yeast; score 100 = 6 SD above DMSO;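 active means lowest replicate activity score at least 50, where 100 means six control SD above control mean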;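 further: yeast exposed to compound for 9 h at 30 °C; higher score means more reporter readthrough which indicates perturbed polyadenylation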
IMP-1 inh-2 – IMP-1 inhibition, counter-screen for VIM-2 inhibitors; shares compounds with VIM-2 inh; purified IMP-1, nitrocefin hydrolysis, epi-absorbance fluorescence; inhibition, % at 5.6 µM; 1,300 tested, under 10 active; AID 1856; call rule not given here;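 further: 0% = enzyme with vehicle and 100% = vehicle without enzyme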
VIM-2 FRET ctr – VIM-2 FRET inhibition, artifact counter-screen. shares compounds with VIM-2 inh. inhibition, % at 5.6 µM. actives 23% (n = 1,300). AID 1857. purified VIM-2, CCF2 FRET substrate hydrolysis;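 active means inhibition above the mean of all tested compounds plus 3 SD, cut at about 19% in these data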;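 further: 0% = VIM-2 plus DMSO and 100% = no enzyme wells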
TEM-1 inh – TEM-1 inhibition, counter-screen for VIM-2 inhibitors; Purified TEM-1, nitrocefin hydrolysis, epi-absorbance fluorescence; inhibition, % at 5.6 µM; shares compounds with VIM-2 inh; actives 3% (n = 1,300);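 active means inhibition above that campaign's mean inhibition plus 3 SD, cut at about 0.46% in these data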;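 further: 0% = TEM-1 with DMSO and 100% = TEM-1 with 100 µM potassium clavulanate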
Target sequence (P62593 whole entry, looked up): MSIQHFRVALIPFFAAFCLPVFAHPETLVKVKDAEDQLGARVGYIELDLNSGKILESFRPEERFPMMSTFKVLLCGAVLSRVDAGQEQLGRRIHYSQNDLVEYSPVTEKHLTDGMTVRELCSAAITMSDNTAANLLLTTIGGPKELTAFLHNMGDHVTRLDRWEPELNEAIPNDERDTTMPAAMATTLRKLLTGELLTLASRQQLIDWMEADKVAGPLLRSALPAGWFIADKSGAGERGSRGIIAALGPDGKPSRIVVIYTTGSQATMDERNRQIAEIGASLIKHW
VIM-2 inh conf – confirmation of P. aeruginosa VIM-2 metallo-beta-lactamase inhibitors; shares compounds with VIM-2 inh; purified VIM-2, nitrocefin hydrolysis, epi-absorbance; inhibition, % at 5.6 µM; actives 96% (n = 1,300);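 active means inhibition of the VIM-2 beta-lactamase enzyme above about 11% from the earlier first-round screen, limit read from the data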;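 further: 0% = VIM-2 with DMSO and 100% = buffer wells without enzyme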
Active calls of the source: *; / = no result given.

SMILES | NALP1 inh | NLRP3 yeast inh | Mot1-301 SUMO | VIM-2 inh | IMP-1 inh-1 | PolyA inhibitor | IMP-1 inh-2 | VIM-2 FRET ctr | TEM-1 inh | VIM-2 inh conf
Cc1ccc(NC2CCCN(C(=O)CCCN3CCCCC3=O)C2)cc1C (stereo unspecified) | 20 | 0 | -13 | -2 | -3 | -3 | / | / | / | /
CCN(CC)CCCNc1nc2cc(OC)c(OC)cc2c2nc(-c3cccnc3)nn12 | -1 | 17 | 8 | 22* | 1 | -5 | -2 | -3 | -6 | 42*
CN1CCN(CCCNC(=O)c2cc3c(=O)n(C)c4ccccc4c3s2)CC1 | -8 | 15 | -38 | 21* | 3 | 14 | -3 | 1 | -7 | 29*
Cc1ccc(C(=O)NNC(=S)NC(=O)c2ccccc2)cc1 | / | 47 | 6 | / | / | -26 | / | / | / | /
CN(C)CCCNc1ccc(-c2nn(C)c(=O)c3ccccc23)cc1[N+](=O)[O-] | 27 | 14 | 8 | 61* | -1 | 15 | -3 | 2 | -8 | 71*
COc1ccc(Nc2ccccc2NC(=O)c2ccccc2Br)cc1 | -1 | 34 | 4 | -4 | -4 | -8 | / | / | / | /
CCN1C(=O)c2cccc3c(S(=O)(=O)NCc4ccccc4)ccc1c23 | / | 7 | -17 | / | / | / | / | / | / | /
CN(C)S(=O)(=O)c1ccc(C(=O)NCc2ccc3[nH]c4c(c3c2)CCCC4)cc1 | 28 | 3 | 200 | 14* | 3 | 5 | 1 | 28* | -2 | 25*
Cc1nc2ncccn2c1-c1csc(Nc2ccc(S(N)(=O)=O)cc2)n1 | -8 | 7 | -18 | 17* | -3 | -18 | -2 | -3 | -7 | 28*
O=C(NCCCn1ccnc1)C(=O)NCC1OCCCN1S(=O)(=O)c1ccc(Cl)cc1 (stereo unspecified) | 13 | -8 | 11 | -1 | -1 | 19 | / | / | / | /
COC(=O)c1c(NC(=O)c2ccco2)sc2c1CCN(C(C)=O)C2 | -4 | 17 | -5 | 21* | -1 | -5 | -3 | -5 | -6 | 30*
COc1ccccc1-c1n[nH]c(=S)n1Cc1ccco1 | -21 | 19 | -13 | 16* | -4 | 5 | -3 | 47* | -7 | 29*
COc1ccc(C(=O)Nc2ccc(N3CCN(C)CC3)cc2)cc1OC | 27 | 19 | 3 | 24* | -5 | -22 | -3 | 3 | -6 | 39*
C=CCSc1nc2c(C(=O)OCC)nnn2c2ccccc12 | -33 | / | -13 | 28* | -3 | -41 | -4 | -4 | -11 | 39*
CCCN1CCN(C(=O)CCn2c(=O)c3cccn3c3cccnc32)CC1 | 4 | -6 | -7 | 13* | 0 | -6 | -4 | -3 | -6 | 24*
NC(=O)c1ccc(Oc2ccc3c(c2)CCC3)c([N+](=O)[O-])c1 | 17 | 11 | -8 | -3 | 0 | -18 | / | / | / | /
O=C(CC(c1ccccc1)c1cc(Cl)ccc1O)NCCCN1CCOCC1 (stereo unspecified) | 20 | 15 | -4 | -2 | -2 | -19 | / | / | / | /
CC(=O)c1ccc(OCC(=O)OCC(=O)Nc2sccc2C(N)=O)cc1 | / | 8 | -10 | / | / | / | / | / | / | /
CCN(CC)CCCNc1nc2ccccc2c2nc(-c3ccncc3)nn12 | 8 | -4 | 10 | 28* | -1 | 1 | -3 | 0 | -6 | 37*
Cc1c(CC(=O)O)c(=O)oc2c(C)c3occ(-c4ccc(F)cc4)c3cc12 | 11 | -7 | 14 | 15* | 2 | -12 | 1 | 5 | -12 | 25*
CC(NC(=O)C1CCN(C(=O)Nc2ccccc2)CC1)c1ccccc1 (stereo unspecified) | / | 15 | -8 | / | / | 8 | / | / | / | /
CC(C)NC(=S)N1CCCN(c2ncccc2[N+](=O)[O-])CC1 | 4 | 8 | 15 | -5 | -3 | 2 | / | / | / | /
CC(C)c1ccc(N2C(=O)CC(Sc3ncccn3)C2=O)cc1 (stereo unspecified) | 10 | 24 | 7 | -1 | -3 | -19 | / | / | / | /
COC(=O)c1cc(Nc2cc(C)nc3ncnn23)cc(C(=O)OC)c1 | 19 | 15 | -6 | 15* | -3 | 2 | -5 | 3 | -5 | 35*
Cc1cc(NCCCN2CCOCC2)n2c(nc3ccccc32)c1C#N | 1 | 10 | -6 | 40* | -1 | 16 | -2 | -9 | -5 | 57*
SMILES | NALP1 inh | NLRP3 yeast inh | Mot1-301 SUMO | VIM-2 inh | IMP-1 inh-1 | PolyA inhibitor | IMP-1 inh-2 | VIM-2 FRET ctr | TEM-1 inh | VIM-2 inh conf
O=C1c2ccccc2C(=O)N1Nc1ccccc1 | -1 | 17 | 4 | 2 | -1 | 9 | / | / | / | /
COc1ccc(C(=O)NC(C)c2ccc(-n3ccnc3)cc2)c(OC)c1 (stereo unspecified) | 5 | 13 | 263 | 22* | -3 | 4 | -5 | -7 | -8 | 34*
CC(=O)Nc1ccc2c(CSc3nnc(N)s3)cc(=O)oc2c1 | 4 | 8 | 18 | 21* | 2 | 33 | -4 | 10 | -7 | 5
CCN1CCN(c2ccc(NC(=O)COc3ccccc3Cl)cc2)CC1 | -1 | 7 | 9 | 14* | -2 | 19 | -3 | -1 | -8 | 31*
Cc1cc(=O)oc2c3c(cc(OCC(=O)NCCCn4ccnc4)c12)OC(C)(C)CC3 | 10 | 6 | -18 | 15* | 1 | -7 | -2 | -7 | -1 | 22*
Cc1cc(OC(C)C(=O)NCCCn2ccnc2)c2c(C)c(C)c(=O)oc2c1 (stereo unspecified) | 21 | 21 | 3 | 64* | -1 | 11 | -3 | -5 | -6 | 74*
O=C(COc1ccc(S(=O)(=O)NC2CCCCC2)cc1)NC1CC1 | 12 | 5 | -9 | 2 | 2 | -17 | / | / | / | /
CCN1CCN(CCCNC(=O)c2cc3c(=O)oc4ccc(C)cc4c3s2)CC1 | 11 | 7 | -5 | 13* | 0 | 4 | -4 | 0 | -11 | 19*
O=C(Cc1ccon1)c1ccc(O)cc1O | 11 | 10 | 12 | -3 | -1 | -1 | / | / | / | /
COc1ccccc1N1CCN(C2CCCN(C(=O)CN3CCCCC3=O)C2)CC1 (stereo unspecified) | 16 | -3 | -6 | 2 | 0 | 15 | / | / | / | /
Cc1c(OC(C)C(=O)NC2CC(C)(C)NC(C)(C)C2)ccc2c3c(c(=O)oc12)CCC3 (stereo unspecified) | 5 | -8 | 4 | 26* | 1 | 5 | -2 | -2 | -12 | 37*
c1ccc(-c2nccc(-c3ccco3)n2)nc1 | -10 | 2 | -9 | 34* | -1 | 12 | -5 | -20 | -7 | 30*

Compound activity from PubChem BioAssay.
